Shown are actives, neighbours in structure and some others; about 1.8% of the full set was active somewhere.
TNF death inh: inhibitors of TNF-alpha triggered necroptosis, primary screen, cell-based, Jurkat FADD-/-, single concentration | Jurkat FADD-/- TNF necroptosis rescue, ATP luminescence, 24 h; 0 = TNF only, 100 = no-TNF cells | activation (protection from cell death), % at 10 µM | hit rate 0.068% among 220,000;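 active = activation, meaning protection from cell death, of at least 50% relative to plate controls; inactive = activation below 50%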;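 note: necroptosis triggered by 40 ng/mL TNF-alpha added together with compound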
HSV replic up: enhancers of HSV replication in host cells, fold increase, host cell viability. HSV replication augmentation in cells. maximum fold increase. hit rate 0.005% among 220,000; in the data active = maximum fold increase above about 1.5; inconclusive = no clear call, values can overlap the other calls; tested in PC3 cells
Autophagy HCS: autophagy modulators in MEF cells, primary screen, imaging, high-content, MEF GFP-LC3; MEF GFP-LC3 puncta imaging; test concentration mostly 10 µM; calls only at 10 µM (by protocol); hit rate 0.98% among 190,000;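 active = percentage of spot-positive cells more than 3 SD above its plate mean, without a fluorescence outlier flag or 80% toxicity; inconclusive = no clear call, values can overlap the other calls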
L929 necroptosis: inhibitors of zVAD-triggered necroptosis, primary screen, L929 cells; L929 zVAD necroptosis rescue, ATP luminescence, 24 h; with zVAD 60 µM; viability rescue, % at 10 µM; hit rate 0.38% among 220,000; AID 1377, 2008;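 active = activation, scaled between plate controls, above about 75%, limit read from the data; inactive = activation under that limit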
Dynein transport: inhibitors of GR-EGFP nuclear translocation, primary screen, dynein cargo transport inhibitor project, imaging, high-content, 3617.4 mouse cells | hit rate 0.47% among 220,000 | test concentration mostly 20 µM; stimulated with dexamethasone, 1 µM; hits give low values | z-score, hits read low;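 active = plate z-score of nuclear minus cytoplasmic receptor signal below a set negative limit, without overly bright fluorescence or cell loss, cut at about -3.5 in these data, passing the limit was not always enough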;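 note: z-score of nuclear minus cytoplasmic ring GR-EGFP intensity difference per well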
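Buffer or medium: tet-free, stripped-serum medium; reagent: dexamethasone at 1.0 µM final, 30 min; incubation: 48 h induction, 1 h compound, 30 min dex at 37 °C; measured by: formaldehyde fixation, Hoechst nuclear stain, 10x automated fluorescence imaging; read-out: nuclear-to-cytoplasmic GR-EGFP distribution per well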
Furin inh: human furin inhibitors, primary screen, biochemical, fluorescence intensity; purified furin, fluorogenic substrate cleavage; AID 463115, 2010; hit rate 0.061% among 220,000; P09958; inhibition, % at 20 µM or 30 µM; in the data active = inhibition above about 25%
Target sequence (P09958 108-714 limits assumed): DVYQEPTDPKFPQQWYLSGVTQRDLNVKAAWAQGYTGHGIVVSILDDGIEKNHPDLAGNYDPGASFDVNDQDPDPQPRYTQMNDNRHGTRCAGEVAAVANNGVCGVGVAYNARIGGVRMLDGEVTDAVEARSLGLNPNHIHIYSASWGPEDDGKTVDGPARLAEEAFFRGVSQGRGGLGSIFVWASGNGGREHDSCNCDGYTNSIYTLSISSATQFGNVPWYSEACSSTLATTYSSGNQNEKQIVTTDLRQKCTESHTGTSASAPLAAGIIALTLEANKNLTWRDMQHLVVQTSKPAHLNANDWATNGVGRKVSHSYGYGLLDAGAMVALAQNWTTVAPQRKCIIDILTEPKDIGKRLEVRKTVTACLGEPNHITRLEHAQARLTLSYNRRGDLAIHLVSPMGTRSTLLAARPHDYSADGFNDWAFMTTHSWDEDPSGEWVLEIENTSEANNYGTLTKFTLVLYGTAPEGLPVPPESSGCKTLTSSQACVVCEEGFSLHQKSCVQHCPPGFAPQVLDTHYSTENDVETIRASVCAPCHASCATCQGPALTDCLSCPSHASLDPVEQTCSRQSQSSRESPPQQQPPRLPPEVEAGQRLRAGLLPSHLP
Each line names hits and unclear results; the compound was inactive in the other large screens.

Cc1ccc(-c2cc(C(F)F)n3ncc(C(=O)N4CCc5ccccc54)c3n2)cc1	Autophagy HCS active
CC(C)OCCCN1C(=O)c2[nH]nc(-c3ccccc3O)c2C1c1cccc(Cl)c1 (stereo not given)	none
CCOC(=O)c1[nH]c(C)c(C(=O)OCC(=O)N2CCc3ccccc32)c1C	none
COC(=O)c1ccc(NC(CC(C)C)C(=O)OC)c([N+](=O)[O-])c1 (stereo not given)	none
COc1ccc2c(c1)c1nc3ccccc3nc1n2CC(=O)OC(C)C	Autophagy HCS active (no result: HSV replic up)
CC(=O)c1cccc(NC(=O)Nc2c(C)nn(C)c2C)c1	Autophagy HCS active
CCOC(=O)c1[nH]c(C)c(C(=O)Nc2ccccc2F)c1C	Autophagy HCS active (no result: HSV replic up)
COc1cc(/C=C/c2nc3ccc([N+](=O)[O-])cc3s2)ccc1OCC(=O)O	none (no result: Autophagy HCS)
O=C(CSCc1ccc(F)cc1)Nc1ccc(F)cc1	TNF death inh 79
CCOc1ccccc1NC(=O)c1cccc(NC(=O)c2ccco2)c1	Autophagy HCS active
Cc1cc(N/N=C/c2ccc(O)cc2O)nc(-c2ccccc2O)n1	Autophagy HCS active
COc1ccc2[nH]c3c4c(ccc3c2c1)C(=O)C=CC4=O	Dynein transport -5.2 (no result: Autophagy HCS)
Cc1cccc(C(=O)N2CCN(C(=O)c3cccc(C)c3)C(C)C2)c1 (stereo not given)	Autophagy HCS active
O=Cc1ccccc1OCCOc1ccccc1C=O	Autophagy HCS active
C/C(CC(C)(C)c1ccccc1)=N\NS(=O)(=O)c1ccccc1	none
COC(=O)Nc1nnc(COc2cccc(C)c2)s1	none
CC(C)c1ccc(C2C(C#N)=C(N)N3C(=C2C#N)Sc2ccccc23)cc1 (stereo not given)	Autophagy HCS active
Cc1cccc(C(=O)Nc2nnc(COc3ccccc3)s2)c1	Autophagy HCS active
O=C1N/C(=C/c2ccc(Br)s2)C(=O)N1c1ccccc1	Autophagy HCS active
NCC(O)COCCC12CC3CC(CC(C3)C1)C2 (stereo not given)	none
COc1cccc(CN2CCN(Cc3cccc4nonc34)CC2CCO)c1 (stereo not given)	none
C=CCNC(=S)N/N=C/c1cccc([N+](=O)[O-])c1	none
Cc1cccc(CSc2nnc(CCNC(=O)OC(C)(C)C)o2)c1	none (no result: Autophagy HCS)
Cc1ccc(CNC(=O)CSCc2ccccc2)cc1	Autophagy HCS active
CCCCN(CCCC)Cc1ccc(C(=O)NNC(=O)Nc2ccccc2)o1	Autophagy HCS active
CCN(CC)CCn1c(=S)[nH]c2cc(C(=O)N3CC=C(c4ccccc4)CC3)ccc2c1=O	none
C=CCN(c1ccccc1)S(=O)(=O)c1cccc(C(=O)OCC(=O)NC2CC2)c1	Autophagy HCS active
COc1ccc(CN2C(=O)c3ccccc3C2C(=O)NCc2cccnc2)c(OC)c1 (stereo not given)	Autophagy HCS active
CC(=O)c1ccc(NC(=O)Nc2ccc3c(c2)nc(C)n3C)cc1	Autophagy HCS active
Nc1nc(SCC(=O)NCc2ccccc2)[nH]c(=O)c1NC(=O)c1ccccc1F	none
Cc1nn2c(=O)c3c4c(sc3nc2n1-c1ccccc1)COC(C)(C)C4	none (no result: Autophagy HCS)
CCN(CC)c1ccc2cc(-c3nnc(-c4ccncc4)o3)c(=O)oc2c1	HSV replic up inconclusive, Autophagy HCS active
COc1cnc(SCc2c(Cl)cccc2Cl)nc1Cl	Autophagy HCS active
Cc1cnc(C(=O)Nc2ccccc2-c2nnn(CC(=O)NC3CCCC3)n2)cn1	Autophagy HCS active
CCN(CC)c1ccc2cc(C(C)=O)c(=O)oc2c1	HSV replic up inconclusive
O=C(N=NC(=O)c1ccc2c(O)n(CC3CCCO3)c(O)c2c1)c1cccnc1 (stereo not given)	none (no result: Autophagy HCS)
CCOC(=O)N1CCN(C(=O)CSc2nnc(-c3ccc(C(C)(C)C)cc3)o2)CC1	Autophagy HCS active
Cn1c(=O)[nH]c(=O)c2c1nc(NC1CCCCC1)n2CC(=O)NC1CCCCC1	Autophagy HCS active
CC1=NNC(=O)/C1=C\c1cn(-c2ccccc2)nc1-c1ccc(Cl)cc1	Autophagy HCS active
COc1ccccc1Oc1ccc(-c2cnc3ccccc3n2)cc1[N+](=O)[O-]	none
COc1ccc2cc3cc(C(=O)Nc4ccccc4N4CCN(C)CC4)oc3nc2c1	HSV replic up inconclusive, Autophagy HCS active
COc1ccc(-n2c(C)nc3sc4c(c3c2=O)CCCC4)cc1	TNF death inh 89
Cc1sc2nc(CN3CCOCC3)[nH]c(=S)c2c1C	none
O=C(NC1CCCCCC1)c1c2c(nc3ccccc13)CCN(Cc1ccccc1)C2	none
CCOC(=O)C1=c2/c(=C/c3ccccc3OC)c(N)c(C#N)n2C(=O)C(c2ccccc2OC)S1 (stereo not given)	Autophagy HCS active (no result: HSV replic up)
Nc1c(Cl)cc(-c2csc(N3CCCC3c3nc4cc(Cl)c(N5CCCCC5)cc4n3CCOCCO)n2)cc1Cl (stereo not given)	none (no result: TNF death inh, Autophagy HCS, L929 necroptosis, Dynein transport, Furin inh)
COc1ccc(OC)c(-c2cc(-c3cccnc3)nc(N)c2C#N)c1	none (no result: Autophagy HCS)
O=C(Nc1ccc(F)c(Cl)c1)Nc1ccc(Cl)cn1	none
O=C(CSc1ccc(Cl)cc1)N1N=CCC1c1ccccc1 (stereo not given)	TNF death inh 100 (no result: Autophagy HCS)
Cc1cc(=O)[nH]c(N/N=C/C2=C(N3CCOCC3)C(=C\c3ccc(Cl)cc3)/CC2)n1	Autophagy HCS active
C/C(CS(=O)(=O)c1ccccc1)=N\O	none
C=C(C)Cn1c(=O)c(NC(=O)c2ccccc2)c2n(c1=S)CCC2	none
Cc1csc(Nc2ccccc2)[n+]1C	none
COc1ccccc1NC(=O)Nc1ccccc1C(=O)NCCCN1CCOCC1	none (no result: Autophagy HCS)
Cn1cccc1Cc1nnc(SCC(=O)Nc2ccc(Cl)cc2)n1-c1ccc(F)cc1	Autophagy HCS active
O=C(CSc1nnc(-c2cccs2)o1)Nc1cccc(S(=O)(=O)N2CCCCC2)c1	none
Cc1cc(N2CCN(C)CC2)ccc1NC(=O)c1c2c(nc3ccccc13)CCN(Cc1ccccc1)C2	Autophagy HCS inconclusive (no result: HSV replic up)
N#CC(c1cccc(Cl)c1)c1ccc2c(C(F)(F)F)cc(C(F)(F)F)nc2n1 (stereo not given)	Autophagy HCS active
CC1CN(CC(=O)NN=C(c2ccccc2)c2ccccc2)CC(C)O1 (stereo not given)	none
O=C(NC1CCN(Cc2ccccc2)CC1)c1ccc(S(=O)(=O)NCc2ccco2)cc1	Autophagy HCS active
CCc1nn(CC(=O)Nc2ccc(Br)c(C)c2)c(=N)s1	none
CCN(CC)CCNC(=O)c1c(C)n(-c2ccccc2)c2cc(Br)c(OC)cc12	Autophagy HCS active
COc1ccccc1[C@@H]1C(c2ccc(F)cc2)=NN(c2ccccc2)[C@H]1C(=O)N1CCOC1=O	Autophagy HCS active
Cc1c(Cl)cccc1NC(=O)COC(=O)c1c2c(nc3ccccc13)CCN(Cc1ccccc1)C2	Autophagy HCS active
